According to publication PMC5970367 (Chembiochem : a European journal of chemical biology, 2017):

What was measured:
[1] = tested on: fluorescein-labeled IRES SLIIb; test: Time-dependent MALDI-TOF mass spectrometry of SLIIb cleavage; assay type: biochemical, hepatitis C virus; settings: for Initial Rate (%Overhang/min), 2′, 3′-cPO4: overhang 2′,3′-cyclic phosphates; for Initial Rate (%Overhang/min), 2′, 3′-cPO4 / Initial Rate (%Overhang/min), 3′-AL / Initial Rate (%Overhang/min), 3′-OH / Initial Rate (%Overhang/min), 3′-PO4 / Initial Rate (%Overhang/min), 3′-PGA / Initial Rate (%Overhang/min), 3′-PG / Initial Rate (%Overhang/min), 5′-AL / Initial Rate (%Overhang/min), 5′-GemDiol / Initial Rate (%Overhang/min), 5′-OH / Initial Rate (%Overhang/min), 5′-PO4 / Initial Rate (%Overhang/min), 5′-PPA: MALDI-TOF time dependence; for Initial Rate (%Overhang/min), 3′-AL: overhang 3′-aldehyde; for Initial Rate (%Overhang/min), 3′-OH: overhang 3′-hydroxyl; for Initial Rate (%Overhang/min), 3′-PO4: overhang 3′-phosphates; for Initial Rate (%Overhang/min), 3′-PGA: overhang 3′-phosphoglycaldehyde; for Initial Rate (%Overhang/min), 3′-PG: overhang 3′-phosphoglycolate; for Initial Rate (%Overhang/min), 5′-AL: overhang 5′-aldehyde; for Initial Rate (%Overhang/min), 5′-GemDiol: overhang 5′-geminal diol; for Initial Rate (%Overhang/min), 5′-OH: overhang 5′-hydroxyl; for Initial Rate (%Overhang/min), 5′-PO4: overhang 5′-phosphate; for Initial Rate (%Overhang/min), 5′-PPA: overhang 5′-phosphopropenal; for Relative Initial Rate (Normalized Intensity/min × 1000), position A6 / Relative Initial Rate (Normalized Intensity/min × 1000), position A15 / Relative Initial Rate (Normalized Intensity/min × 1000), position A19 / Relative Initial Rate (Normalized Intensity/min × 1000), position A27 / Relative Initial Rate (Normalized Intensity/min × 1000), position A30 / Relative Initial Rate (Normalized Intensity/min × 1000), position C10 / Relative Initial Rate (Normalized Intensity/min × 1000), position C33 / Relative Initial Rate (Normalized Intensity/min × 1000), position G5 / Relative Initial Rate (Normalized Intensity/min × 1000), position G9 / Relative Initial Rate (Normalized Intensity/min × 1000), position G11 / Relative Initial Rate (Normalized Intensity/min × 1000), position G28 / Relative Initial Rate (Normalized Intensity/min × 1000), position U12 / Relative Initial Rate (Normalized Intensity/min × 1000), position U14 / Relative Initial Rate (Normalized Intensity/min × 1000), position U25 / Relative Initial Rate (Normalized Intensity/min × 1000), position U26 / Relative Initial Rate (Normalized Intensity/min × 1000), position U29 / Relative Initial Rate (Normalized Intensity/min × 1000), position U31: 10 μM SLIIb, 10 μM copper-peptide
Outline: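 Reactions contained 10 μM Fl-SLIIb, 10 μM Cu–peptide, 1 mM ascorbate and 1 mM H2O2, and were sampled at 2–180 min. They were quenched on ice, C18-desalted, and analysed by negative-ion reflectron MALDI-TOF (HPA/ammonium citrate matrix, ≥1000 shots). Peaks with m/z >1500 and S/N >5 were assigned against expected product masses. Products were summed per overhang type and expressed as a fraction at each time point. Initial rate was taken from the linear region (first ~40 min).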

[2] = tested on: 5′-fluorescein labeled HCV SLIIb; test: Reaction kinetics via fluorescence; assay type: biochemical, hepatitis C virus; settings: pseudo Michaelis-Menten, catalytic efficiency
Outline: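 Copper–peptide complexes were formed at 1.1:1 peptide:Cu. Each complex was added to 333 nM 5′-fluorescein-SLIIb with 1 mM ascorbic acid and 1 mM H2O2 in 20 mM HEPES (pH 7.4, 100 mM NaCl) at 25 °C. Fluorescence loss was followed at ex 491/em 518 nm and converted to RNA concentration by a calibration curve. Initial velocities were plotted against catalyst concentration and fit to Michaelis–Menten to give KM and kcat. Values are the mean of ≥3 trials.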

GGHARFK-Cu [4-Cu]
Initial Rate (%Overhang/min), 2′, 3′-cPO4 [1]: 0.5 ± 0.1 %Overhang/min
Initial Rate (%Overhang/min), 3′-AL [1]: 0.5 ± 0.1 %Overhang/min
Initial Rate (%Overhang/min), 3′-OH [1]: 1.2 ± 0.4 %Overhang/min
Initial Rate (%Overhang/min), 3′-PO4 [1]: 0.1 ± 0.1 %Overhang/min
Initial Rate (%Overhang/min), 3′-PGA [1]: 1.1 ± 0.4 %Overhang/min
Initial Rate (%Overhang/min), 3′-PG [1]: 1.5 ± 0.4 %Overhang/min
Initial Rate (%Overhang/min), 5′-AL [1]: 0.2 ± 0.1 %Overhang/min
Initial Rate (%Overhang/min), 5′-GemDiol [1]: 0.8 ± 0.1 %Overhang/min
Initial Rate (%Overhang/min), 5′-OH [1]: 1.1 ± 0.4 %Overhang/min
Initial Rate (%Overhang/min), 5′-PO4 [1]: 0.4 ± 0.1 %Overhang/min
Initial Rate (%Overhang/min), 5′-PPA [1]: 1.4 ± 0.3 %Overhang/min
Relative Initial Rate (Normalized Intensity/min × 1000), position A6 [1]: - ^a
Relative Initial Rate (Normalized Intensity/min × 1000), position A15 [1]: 14.2 ± 4.6 Normalized Intensity/min × 1000
Relative Initial Rate (Normalized Intensity/min × 1000), position A19 [1]: 2.9 ± 1.4 Normalized Intensity/min × 1000
Relative Initial Rate (Normalized Intensity/min × 1000), position A27 [1]: 2.1 ± 0.3 Normalized Intensity/min × 1000
Relative Initial Rate (Normalized Intensity/min × 1000), position A30 [1]: <1 Normalized Intensity/min × 1000
Relative Initial Rate (Normalized Intensity/min × 1000), position C10 [1]: - ^a
Relative Initial Rate (Normalized Intensity/min × 1000), position C33 [1]: - ^a
Relative Initial Rate (Normalized Intensity/min × 1000), position G5 [1]: - ^a
Relative Initial Rate (Normalized Intensity/min × 1000), position G9 [1]: 2.0 ± 0.5 Normalized Intensity/min × 1000
Relative Initial Rate (Normalized Intensity/min × 1000), position G11 [1]: - ^a
Relative Initial Rate (Normalized Intensity/min × 1000), position G28 [1]: - ^a
Relative Initial Rate (Normalized Intensity/min × 1000), position U12 [1]: - ^a
Relative Initial Rate (Normalized Intensity/min × 1000), position U14 [1]: - ^a
Relative Initial Rate (Normalized Intensity/min × 1000), position U25 [1]: - ^a
Relative Initial Rate (Normalized Intensity/min × 1000), position U26 [1]: 1.9 ± 0.4 Normalized Intensity/min × 1000
Relative Initial Rate (Normalized Intensity/min × 1000), position U29 [1]: - ^a
Relative Initial Rate (Normalized Intensity/min × 1000), position U31 [1]: 1.4 ± 0.4 Normalized Intensity/min × 1000
kcat/KM [2]: 0.038 µM⁻¹ min⁻¹

GGHNRFK-Cu [10-Cu]
kcat/KM [2]: 0.004 µM⁻¹ min⁻¹

GGHYAFK-Cu [5-Cu]
Initial Rate (%Overhang/min), 2′, 3′-cPO4 [1]: 0.2 ± 0.1 %Overhang/min
Initial Rate (%Overhang/min), 3′-AL [1]: 0.2 ± 0.1 %Overhang/min
Initial Rate (%Overhang/min), 3′-OH [1]: 1.2 ± 0.1 %Overhang/min
Initial Rate (%Overhang/min), 3′-PO4 [1]: 0.8 ± 0.1 %Overhang/min
Initial Rate (%Overhang/min), 3′-PGA [1]: 0.1 ± 0.1 %Overhang/min
Initial Rate (%Overhang/min), 3′-PG [1]: 0.1 ± 0.1 %Overhang/min
Initial Rate (%Overhang/min), 5′-AL [1]: 1.0 ± 0.2 %Overhang/min
Initial Rate (%Overhang/min), 5′-GemDiol [1]: 0.5 ± 0.1 %Overhang/min
Initial Rate (%Overhang/min), 5′-OH [1]: 0.6 ± 0.1 %Overhang/min
Initial Rate (%Overhang/min), 5′-PO4 [1]: 1.5 ± 0.6 %Overhang/min
Initial Rate (%Overhang/min), 5′-PPA [1]: 0.2 ± 0.1 %Overhang/min
Relative Initial Rate (Normalized Intensity/min × 1000), position A6 [1]: - ^a
Relative Initial Rate (Normalized Intensity/min × 1000), position A15 [1]: - ^a
Relative Initial Rate (Normalized Intensity/min × 1000), position A19 [1]: 1.0 ± 0.7 Normalized Intensity/min × 1000
Relative Initial Rate (Normalized Intensity/min × 1000), position A27 [1]: 1.1 ± 0.3 Normalized Intensity/min × 1000
Relative Initial Rate (Normalized Intensity/min × 1000), position A30 [1]: - ^a
Relative Initial Rate (Normalized Intensity/min × 1000), position C10 [1]: 1.0 ± 0.2 Normalized Intensity/min × 1000
Relative Initial Rate (Normalized Intensity/min × 1000), position C33 [1]: <1 Normalized Intensity/min × 1000
Relative Initial Rate (Normalized Intensity/min × 1000), position G5 [1]: <1 Normalized Intensity/min × 1000
Relative Initial Rate (Normalized Intensity/min × 1000), position G9 [1]: - ^a
Relative Initial Rate (Normalized Intensity/min × 1000), position G11 [1]: - ^a
Relative Initial Rate (Normalized Intensity/min × 1000), position G28 [1]: - ^a
Relative Initial Rate (Normalized Intensity/min × 1000), position U12 [1]: <1 Normalized Intensity/min × 1000
Relative Initial Rate (Normalized Intensity/min × 1000), position U14 [1]: - ^a
Relative Initial Rate (Normalized Intensity/min × 1000), position U25 [1]: 3.1 ± 0.6 Normalized Intensity/min × 1000
Relative Initial Rate (Normalized Intensity/min × 1000), position U26 [1]: - ^a
Relative Initial Rate (Normalized Intensity/min × 1000), position U29 [1]: - ^a
Relative Initial Rate (Normalized Intensity/min × 1000), position U31 [1]: - ^a
kcat/KM [2]: 0.018 µM⁻¹ min⁻¹

GGHDRFK-Cu [9-Cu]
kcat/KM [2]: 0.033 µM⁻¹ min⁻¹

GGHFRFK-Cu [12-Cu]
kcat/KM [2]: 0.01 µM⁻¹ min⁻¹
